Results from ChEMBL document CHEMBL1150304, “Synthesis of new heteroaryl and heteroannulated indoles from dehydrophenylalanines: Antitumor evaluation” (2008).

How the values were obtained:
Format in all cases: functional
SF-268 = assay: Antitumor activity against human SF268 cells after 48 hrs; conditions: SF-268, 48 h
Outline: (§1)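 NCI-derived lines grown as monolayers in RPMI-1640 with 5% heat-inactivated FBS and 2 mM glutamine, 37 °C, 5% CO2. Plated at 1.5 × 10⁵ cells/mL (MCF-7, SF-268) or 0.75 × 10⁴ cells/mL (NCI-H460) and incubated 24 h. Continuous 48 h exposure to five serial concentrations (DMSO ≤0.5%). Sulforhodamine B stain, A492. GI50 is 50% net-growth inhibition from dose-response curves. Experiments run independently in duplicate.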

MCF7 = assay: Antitumor activity against human MCF7 cells after 48 hrs; conditions: MCF7, 48 h; outline: as §1
NCI-H460 = assay: Antitumor activity against human NCI-H460 cells after 48 hrs; conditions: NCI-H460, 48 h; outline: as §1

| GI50 (MCF7) [µM] | GI50 (NCI-H460) [µM] | Compound | GI50 (SF-268) [µM] |
| --- | --- | --- | --- |
| 11 | 12.7 | COC(=O)c1[nH]c2ccccc2c1-c1cccc2c1sc1ccccc12 | 17 |
| 72.7 | 40.3 | COC(=O)c1[nH]c2ccc3c4ccccc4sc3c2c1-c1ccccc1 | 50 |
| 26.5 | 18 | COC(=O)c1[nH]c2ccccc2c1-c1cccc2c1oc1ccccc12 | 35 |
| 0.0428 | 0.094 | COc1cccc2c1C(=O)c1c(O)c3c(c(O)c1C2=O)C[C@@](O)(C(=O)CO)C[C@@H]3O[C@H]1C[C@H](N)[C@H](O)[C@H](C)O1 [DOXORUBICIN] | 0.094 |
